Several values for one entry are separate records, joined by “and”; a condition that tells them apart may be missing. Identical values can stand only once. Each block holds one molecule with its values, some of them ahead of it.
Tests used:
[1] = test system: Neuropeptide FF receptor 1 (Homo sapiens), Q9GZQ6 [F311A]; assay: Agonist activity at human NPFF1 receptor F/Y7.35A mutant assessed as [3H]inositol phosphate accumulation at 10 uM after 2 hrs by liquid scintillation counting relative to NPVF; type: functional
[2] = test system: Neuropeptide FF receptor 2 (Homo sapiens), Q9Y5X5 [Y417A]; assay: Agonist activity at human NPFF2 receptor F/Y7.35A mutant assessed as [3H]inositol phosphate accumulation at 10 uM after 2 hrs by liquid scintillation counting relative to NPFF; type: functional
How it was run: (§1)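 IP accumulation in COS-7 cells transiently cotransfected with human NPFFR (Ala point mutant or wt) plus chimeric G protein. Cells seeded at 60,000/well and grown to subconfluency. Compounds were dissolved in DMSO and diluted in DMEM with 10 mM LiCl (1% v/v DMSO final). Stimulation lasted 2 h.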

[3] = biological target: T1, Neuropeptide FF receptor 2 (Homo sapiens, UniProt Q9Y5X5); assay: Agonist activity at human NPFF2 receptor expressed in COS1 cells assessed as [3H]inositol phosphate accumulation at 10 uM after 2 hrs by liquid scintillation counting relative to NPFF; type: functional, cell-based; details: COS-1
[4] = biological target: T2, Neuropeptide FF receptor 1 (Homo sapiens, UniProt Q9GZQ6); assay: Ratio of EC50 for human NPFF1 receptor F/Y7.35A mutant to EC50 for human wild type NPFF1 receptor
[5] = biological target: T2, Neuropeptide FF receptor 1; assay: Agonist activity at human NPFF1 receptor expressed in COS1 cells assessed as [3H]inositol phosphate accumulation at 10 uM after 2 hrs by liquid scintillation counting relative to NPVF; type: functional, cell-based; details: COS-1
[6] = test system: Neuropeptide FF receptor 1 (Homo sapiens), Q9GZQ6 [E205A]; assay: Agonist activity at human NPFF1 receptor E5.27A mutant assessed as [3H]inositol phosphate accumulation at 10 uM after 2 hrs by liquid scintillation counting relative to NPVF; type: functional; how it was run: as §1
[7] = test system: Neuropeptide FF receptor 2 (Homo sapiens), Q9Y5X5 [E310A]; assay: Agonist activity at human NPFF2 receptor E5.27A mutant assessed as [3H]inositol phosphate accumulation at 31.6 uM after 2 hrs by liquid scintillation counting relative to NPFF; type: functional; how it was run: as §1
[8] = test system: Neuropeptide FF receptor 2 (Homo sapiens), Q9Y5X5 [Y415A]; assay: Agonist activity at human NPFF2 receptor Y7.33A mutant assessed as [3H]inositol phosphate accumulation at 31.6 uM after 2 hrs by liquid scintillation counting relative to NPFF; type: functional; how it was run: as §1
[9] = test system: Neuropeptide FF receptor 2 (Homo sapiens), Q9Y5X5 [Y321A]; assay: Agonist activity at human NPFF2 receptor Y5.38A mutant assessed as [3H]inositol phosphate accumulation at 31.6 uM after 2 hrs by liquid scintillation counting relative to NPFF; type: functional; how it was run: as §1
[10] = test system: Neuropeptide FF receptor 2 (Homo sapiens), Q9Y5X5 [D400A]; assay: Agonist activity at human NPFF2 receptor D6.59A mutant assessed as [3H]inositol phosphate accumulation at 31.6 uM after 2 hrs by liquid scintillation counting relative to NPFF; type: functional; how it was run: as §1
[11] = biological target: Neuropeptide FF receptor 1 (Homo sapiens, UniProt Q9GZQ6, E205A); assay: Agonist activity at human NPFF1 receptor E5.27A mutant assessed as [3H]inositol phosphate accumulation after 2 hrs by liquid scintillation counting; type: functional; how it was run: as §1
[12] = test system: Neuropeptide FF receptor 1 (Homo sapiens), Q9GZQ6 [E205A]; assay: Agonist activity at human NPFF1 receptor E5.27A mutant assessed as [3H]inositol phosphate accumulation at 31.6 uM after 2 hrs by liquid scintillation counting relative to NPVF; type: functional; how it was run: as §1
[13] = biological target: Neuropeptide FF receptor 1 (Homo sapiens, UniProt Q9GZQ6, F311A); assay: Agonist activity at human NPFF1 receptor F/Y7.35A mutant assessed as [3H]inositol phosphate accumulation after 2 hrs by liquid scintillation counting; type: functional; how it was run: as §1
[14] = biological target: T2, Neuropeptide FF receptor 1; assay: Agonist activity at human NPFF1 receptor expressed in […] assessed as [3H]inositol phosphate accumulation after 2 hrs by liquid scintillation counting; type: functional, cell-based, COS-1; how it was run: as §1
[15] = biological target: Neuropeptide FF receptor 2 (Homo sapiens, UniProt Q9Y5X5, D400A); assay: Agonist activity at human NPFF2 receptor D6.59A mutant assessed as [3H]inositol phosphate accumulation after 2 hrs by liquid scintillation counting; type: functional; how it was run: as §1
[16] = biological target: Neuropeptide FF receptor 1 (Homo sapiens, UniProt Q9GZQ6, Y216A); assay: Agonist activity at human NPFF1 receptor Y5.38A mutant assessed as [3H]inositol phosphate accumulation after 2 hrs by liquid scintillation counting; type: functional; how it was run: as §1
[17] = test system: Neuropeptide FF receptor 1 (Homo sapiens), Q9GZQ6 [Y309A]; assay: Agonist activity at human NPFF1 receptor Y7.33A mutant assessed as [3H]inositol phosphate accumulation at 10 uM after 2 hrs by liquid scintillation counting relative to NPVF; type: functional; how it was run: as §1
[18] = biological target: Neuropeptide FF receptor 2 (Homo sapiens, UniProt Q9Y5X5, Y415A); assay: Agonist activity at human NPFF2 receptor Y7.33A mutant assessed as [3H]inositol phosphate accumulation after 2 hrs by liquid scintillation counting; type: functional; how it was run: as §1
[19] = test system: Neuropeptide FF receptor 1 (Homo sapiens), Q9GZQ6 [F311A]; assay: Agonist activity at human NPFF1 receptor F/Y7.35A mutant assessed as [3H]inositol phosphate accumulation at 31.6 uM after 2 hrs by liquid scintillation counting relative to NPVF; type: functional; how it was run: as §1
[20] = biological target: T1, Neuropeptide FF receptor 2; assay: Agonist activity at human NPFF2 receptor expressed in COS1 cells assessed as [3H]inositol phosphate accumulation after 2 hrs by liquid scintillation counting; type: functional, cell-based, COS-1
[21] = biological target: Neuropeptide FF receptor 2 (Homo sapiens, UniProt Q9Y5X5, Y321A); assay: Agonist activity at human NPFF2 receptor Y5.38A mutant assessed as [3H]inositol phosphate accumulation after 2 hrs by liquid scintillation counting; type: functional; how it was run: as §1
[22] = biological target: Neuropeptide FF receptor 1 (Homo sapiens, UniProt Q9GZQ6, D294A); assay: Agonist activity at human NPFF1 receptor D6.59A mutant assessed as [3H]inositol phosphate accumulation after 2 hrs by liquid scintillation counting; type: functional; how it was run: as §1
[23] = biological target: Neuropeptide FF receptor 1 (Homo sapiens, UniProt Q9GZQ6, Y309A); assay: Agonist activity at human NPFF1 receptor Y7.33A mutant assessed as [3H]inositol phosphate accumulation after 2 hrs by liquid scintillation counting; type: functional; how it was run: as §1
[24] = test system: Neuropeptide FF receptor 1 (Homo sapiens), Q9GZQ6 [Y216A]; assay: Agonist activity at human NPFF1 receptor Y5.38A mutant assessed as [3H]inositol phosphate accumulation at 31.6 uM after 2 hrs by liquid scintillation counting relative to NPVF; type: functional; how it was run: as §1
[25] = biological target: Neuropeptide FF receptor 2 (Homo sapiens, UniProt Q9Y5X5, Y417A); assay: Agonist activity at human NPFF2 receptor F/Y7.35A mutant assessed as [3H]inositol phosphate accumulation after 2 hrs by liquid scintillation counting; type: functional; how it was run: as §1
[26] = biological target: Neuropeptide FF receptor 2 (Homo sapiens, UniProt Q9Y5X5, E310A); assay: Agonist activity at human NPFF2 receptor E5.27A mutant assessed as [3H]inositol phosphate accumulation after 2 hrs by liquid scintillation counting; type: functional; how it was run: as §1
[27] = test system: Neuropeptide FF receptor 1 (Homo sapiens), Q9GZQ6 [D294A]; assay: Agonist activity at human NPFF1 receptor D6.59A mutant assessed as [3H]inositol phosphate accumulation at 31.6 uM after 2 hrs by liquid scintillation counting relative to NPVF; type: functional; how it was run: as §1
[28] = test system: Neuropeptide FF receptor 2 (Homo sapiens), Q9Y5X5 [Y417A]; assay: Partial agonist activity at human NPFF2 receptor F/Y7.35A mutant assessed as [3H]inositol phosphate accumulation at 10 uM after 2 hrs by liquid scintillation counting relative to NPFF; type: functional
[29] = biological target: T2, Neuropeptide FF receptor 1; assay: Agonist activity at human NPFF1 receptor expressed in COS1 cells assessed as [3H]inositol phosphate accumulation up to 10 uM after 2 hrs by liquid scintillation counting; type: functional, cell-based; details: cos-1
[30] = biological target: T2, Neuropeptide FF receptor 1; assay: Competitive antagonist activity at human NPFF1 receptor expressed in COS1 cells assessed as inhibition of NPVF-induced [3H]inositol phosphate accumulation after 2 hrs by liquid scintillation counting; type: functional, cell-based, COS-1; details: read-out: pA2 (converted)
[31] = test system: Neuropeptide FF receptor 2 (Homo sapiens), Q9Y5X5 [D400A]; assay: Agonist activity at human NPFF2 receptor D6.59A mutant assessed as [3H]inositol phosphate accumulation at 31.6 uM after 2 hrs by liquid scintillation counting relative to NPFF
[32] = test system: Neuropeptide FF receptor 2 (Homo sapiens), Q9Y5X5 [Y321A]; assay: Agonist activity at human NPFF2 receptor Y5.38A mutant assessed as [3H]inositol phosphate accumulation at 10 uM after 2 hrs by liquid scintillation counting relative to NPFF; type: functional; how it was run: as §1
[33] = test system: Neuropeptide FF receptor 2 (Homo sapiens), Q9Y5X5 [Y415A]; assay: Agonist activity at human NPFF2 receptor Y7.33A mutant assessed as [3H]inositol phosphate accumulation at 10 uM after 2 hrs by liquid scintillation counting relative to NPFF; type: functional
[34] = biological target: T2, Neuropeptide FF receptor 1; assay: Partial agonist activity at human NPFF1 receptor expressed in COS1 cells assessed as [3H]inositol phosphate accumulation at 10 uM after 2 hrs by liquid scintillation counting relative to NPVF; type: functional, cell-based; details: COS-1

Chain of Neuropeptide FF receptor 2 (Homo sapiens, UniProt Q9Y5X5, Y417A) (Q9Y5X5 whole entry Y417A): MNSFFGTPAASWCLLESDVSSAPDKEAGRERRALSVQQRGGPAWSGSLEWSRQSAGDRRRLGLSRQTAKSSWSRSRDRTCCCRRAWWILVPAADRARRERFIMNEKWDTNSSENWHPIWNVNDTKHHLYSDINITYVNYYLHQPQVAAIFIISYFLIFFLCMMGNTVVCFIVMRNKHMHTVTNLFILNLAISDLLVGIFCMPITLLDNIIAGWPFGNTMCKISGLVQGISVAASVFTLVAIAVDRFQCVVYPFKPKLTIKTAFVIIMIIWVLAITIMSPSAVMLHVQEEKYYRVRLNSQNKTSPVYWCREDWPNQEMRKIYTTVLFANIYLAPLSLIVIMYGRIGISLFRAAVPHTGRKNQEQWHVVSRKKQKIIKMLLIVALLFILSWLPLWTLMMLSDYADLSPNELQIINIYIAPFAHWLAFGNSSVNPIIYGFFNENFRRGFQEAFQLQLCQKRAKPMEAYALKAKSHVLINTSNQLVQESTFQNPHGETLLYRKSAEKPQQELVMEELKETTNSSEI
Chain of Neuropeptide FF receptor 2 (Homo sapiens), Q9Y5X5 [Y417A] (Q9Y5X5 whole entry Y417A): as above
T1 sequence (Q9Y5X5 whole entry): as the sequence (Q9Y5X5 whole entry Y417A) above, with A417Y counted along it
Chain of Neuropeptide FF receptor 2 (Homo sapiens), Q9Y5X5 [Y321A] (Q9Y5X5 whole entry Y321A): as the sequence (Q9Y5X5 whole entry Y417A) above, with Y321A, A417Y counted along it
T2 sequence (Q9GZQ6 whole entry): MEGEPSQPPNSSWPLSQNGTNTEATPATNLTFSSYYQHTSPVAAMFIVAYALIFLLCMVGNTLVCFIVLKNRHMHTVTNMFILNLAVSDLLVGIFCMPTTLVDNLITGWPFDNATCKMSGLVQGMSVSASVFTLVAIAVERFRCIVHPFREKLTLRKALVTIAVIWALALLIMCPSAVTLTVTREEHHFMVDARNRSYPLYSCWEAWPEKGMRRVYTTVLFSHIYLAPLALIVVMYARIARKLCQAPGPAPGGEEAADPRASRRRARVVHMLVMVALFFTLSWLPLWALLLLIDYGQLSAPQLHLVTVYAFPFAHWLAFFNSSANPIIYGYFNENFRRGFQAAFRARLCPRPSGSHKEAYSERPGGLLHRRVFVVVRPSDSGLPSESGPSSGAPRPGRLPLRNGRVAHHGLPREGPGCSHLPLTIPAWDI
Chain of Neuropeptide FF receptor 1 (Homo sapiens), Q9GZQ6 [E205A] (Q9GZQ6 whole entry E205A): as the sequence (Q9GZQ6 whole entry) above, with E205A counted along it
Chain of Neuropeptide FF receptor 2 (Homo sapiens, UniProt Q9Y5X5, E310A) (Q9Y5X5 whole entry E310A): as the sequence (Q9Y5X5 whole entry Y417A) above, with E310A, A417Y counted along it
Chain of Neuropeptide FF receptor 2 (Homo sapiens), Q9Y5X5 [E310A] (Q9Y5X5 whole entry E310A): as the sequence (Q9Y5X5 whole entry Y417A) above, with E310A, A417Y counted along it
Chain of Neuropeptide FF receptor 2 (Homo sapiens), Q9Y5X5 [Y415A] (Q9Y5X5 whole entry Y415A): as the sequence (Q9Y5X5 whole entry Y417A) above, with Y415A, A417Y counted along it
Chain of Neuropeptide FF receptor 2 (Homo sapiens, UniProt Q9Y5X5, Y415A) (Q9Y5X5 whole entry Y415A): as the sequence (Q9Y5X5 whole entry Y417A) above, with Y415A, A417Y counted along it
Chain of Neuropeptide FF receptor 2 (Homo sapiens, UniProt Q9Y5X5, Y321A) (Q9Y5X5 whole entry Y321A): as the sequence (Q9Y5X5 whole entry Y417A) above, with Y321A, A417Y counted along it
Chain of Neuropeptide FF receptor 1 (Homo sapiens), Q9GZQ6 [F311A] (Q9GZQ6 whole entry F311A): as the sequence (Q9GZQ6 whole entry) above, with F311A counted along it
Chain of Neuropeptide FF receptor 1 (Homo sapiens, UniProt Q9GZQ6, F311A) (Q9GZQ6 whole entry F311A): as the sequence (Q9GZQ6 whole entry) above, with F311A counted along it
Chain of Neuropeptide FF receptor 2 (Homo sapiens, UniProt Q9Y5X5, D400A) (Q9Y5X5 whole entry D400A): as the sequence (Q9Y5X5 whole entry Y417A) above, with D400A, A417Y counted along it
Chain of Neuropeptide FF receptor 2 (Homo sapiens), Q9Y5X5 [D400A] (Q9Y5X5 whole entry D400A): as the sequence (Q9Y5X5 whole entry Y417A) above, with D400A, A417Y counted along it
Chain of Neuropeptide FF receptor 1 (Homo sapiens, UniProt Q9GZQ6, E205A) (Q9GZQ6 whole entry E205A): as the sequence (Q9GZQ6 whole entry) above, with E205A counted along it
Chain of Neuropeptide FF receptor 1 (Homo sapiens, UniProt Q9GZQ6, Y216A) (Q9GZQ6 whole entry Y216A): as the sequence (Q9GZQ6 whole entry) above, with Y216A counted along it
Chain of Neuropeptide FF receptor 1 (Homo sapiens), Q9GZQ6 [Y216A] (Q9GZQ6 whole entry Y216A): as the sequence (Q9GZQ6 whole entry) above, with Y216A counted along it
Chain of Neuropeptide FF receptor 1 (Homo sapiens), Q9GZQ6 [D294A] (Q9GZQ6 whole entry D294A): as the sequence (Q9GZQ6 whole entry) above, with D294A counted along it
Chain of Neuropeptide FF receptor 1 (Homo sapiens, UniProt Q9GZQ6, D294A) (Q9GZQ6 whole entry D294A): as the sequence (Q9GZQ6 whole entry) above, with D294A counted along it
Chain of Neuropeptide FF receptor 1 (Homo sapiens), Q9GZQ6 [Y309A] (Q9GZQ6 whole entry Y309A): as the sequence (Q9GZQ6 whole entry) above, with Y309A counted along it
Chain of Neuropeptide FF receptor 1 (Homo sapiens, UniProt Q9GZQ6, Y309A) (Q9GZQ6 whole entry Y309A): as the sequence (Q9GZQ6 whole entry) above, with Y309A counted along it

Compound: N=C(N)NCCC[C@H](NC(=O)C12CC3CC(CC(C3)C1)C2)C(=O)N[C@@H](Cc1ccccc1)C(N)=O
Emax [1]: 89% | Emax [2]: 75% | Emax [3]: 75% | Ratio EC50 [4]: 271 | Emax [5]: 93%

Emax [6]: 66%
Compound: CC(C)C[C@H](NC(=O)[C@H](CC(N)=O)NC(=O)[C@@H]1CCCN1C(=O)[C@@H](N)C(C)C)C(=O)N1CCC[C@H]1C(=O)N[C@@H](CCC(N)=O)C(=O)N[C@@H](CCCNC(=N)N)C(=O)N[C@@H](Cc1ccccc1)C(N)=O

Emax [7]: 24% | Emax [8]: 78% | Emax [9]: 65% | Emax [10]: 77% | EC50 [11]: > 10 µM | Emax [12]: 21% | EC50 [13]: > 10 µM | EC50 [14]: 5.62 µM | EC50 [15]: > 10 µM | EC50 [16]: > 10 µM | Emax [17]: 111% | EC50 [18]: > 10 µM | Emax [19]: 88% | EC50 [20]: 1.66 µM | EC50 [21]: > 10 µM | Emax [2]: 100% | Emax [3]: 118% | EC50 [22]: > 10 µM | Emax [5]: 110% | EC50 [23]: 4.61 µM | Emax [24]: 37% | EC50 [25]: 1.26 µM | EC50 [26]: > 10 µM | Emax [27]: 85%
Compound: N=C(N)N/N=C/c1ccc(-c2ccc(Br)cc2C(F)(F)F)o1

Compound: NC(=O)[C@H](Cc1ccccc1)NC(=O)[C@H](CCCN=C(N)N)NC(=O)C12CC3CC(CC(C3)C1)C2
EC50 [13]: 0.462 µM | EC50 [14]: 0.071 µM | EC50 [20]: 0.379 µM | EC50 [25]: 0.472 µM

Compound: NC(N)=NCCC[C@@H](NC(=O)C(c1ccccc1)c1ccccc1)C(=O)NCc1ccc(O)cc1
Emax [28]: 51% | EC50 [29]: Not Active | Emax [3]: 57%

EC50 [20]: 0.233 µM | Kb [30]: 0.0209 µM | EC50 [25]: 0.113 µM
Compound: N=C(N)NCCC[C@@H](NC(=O)C(c1ccccc1)c1ccccc1)C(=O)NCc1ccc(O)cc1

Emax [7]: 59% | EC50 [15]: 8.86 µM | EC50 [18]: 8.33 µM | Emax [31]: 140% | EC50 [29]: Not Active | EC50 [20]: 0.298 µM | EC50 [21]: 2.45 µM | Emax [2]: 107% | Emax [3]: 132% | Emax [32]: 83% and 69% | Emax [33]: 83% | Kb [30]: 0.0417 µM | EC50 [25]: 0.301 µM | EC50 [26]: > 10 µM
Compound: N=C(N)N/N=C/C12CC3CC(CC(C3)C1)C2

EC50 [14]: 2.37 µM
Compound: N=C(N)N/N=C/c1ccc(Cl)c(C(F)(F)F)c1

EC50 [14]: 0.527 µM | Emax [34]: 22% | EC50 [20]: 2.19 µM
Compound: N=C(N)N/N=C/c1ccc(Br)c(Br)c1

— ChEMBL document CHEMBL2163262 (J Med Chem, 2012)
